Most compounds without a hit are left out; they make up all but 5.8% or so of the library.
WT yeast gro inh = growth inhibition of WT yeast, mitochondrial fusion screen | 190,000 tested, 2.1% active | mitochondrial fusion phenotypic screen, WT strain | inhibition, % at 10 µM; in the data active = inhibition above about 58%; tested in S. cerevisiae
14-3-3 Bad PPI = disrupts binding of bovine 14-3-3 zeta to phospho-Bad peptide. TR-FRET 14-3-3zeta/Dy647-pBad peptide displacement, 1 h. P63103. inhibition, % at 21.7 µM. AID 781. 220,000 tested, 0.71% active;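 active = inhibition above about 70%, limit read from the data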
Cl transport mod = modulators of human KCC2 chloride dependent transport. B-score of Tl+ flux slope (higher = more flux/activation; lower = inhibition) at 10 µM. 190,000 tested, 2.2% active. Q9H2X9. KCC2 cells, thallium flux FluoZin-2 fluorescence;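 active = thallium flux slope and its plate-corrected score both differing from the plate sample mean at a set confidence after two filtering rounds, in either direction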;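 note: slope of fluorescence scaled to starting intensity during 10 to 20 s after thallium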
NCF1 inh = p47phox (human) inhibition; P14598; AID 1274; 220,000 tested, 0.53% active; p47phox/p22phox peptide binding, fluorescence polarization, 2 h; inhibition, % at 24.7 µM;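 active = inhibition above about 30%, limit read from the data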
ROMK primary = modulators of human ROMK potassium channel. P48048. Tet-inducible ROMK, thallium flux fluorescence; actives lie on both sides. B-score at 10 µM. 130,000 tested, 2% active;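 active = signal ratio slope over the read window, or its plate-corrected B-score, at least 3 SD from the plate mean, either direction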;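 note: B-score of the F/F0 ratio slope over 7 to 12 s after thallium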
Target sequence (P48048 whole entry, looked up): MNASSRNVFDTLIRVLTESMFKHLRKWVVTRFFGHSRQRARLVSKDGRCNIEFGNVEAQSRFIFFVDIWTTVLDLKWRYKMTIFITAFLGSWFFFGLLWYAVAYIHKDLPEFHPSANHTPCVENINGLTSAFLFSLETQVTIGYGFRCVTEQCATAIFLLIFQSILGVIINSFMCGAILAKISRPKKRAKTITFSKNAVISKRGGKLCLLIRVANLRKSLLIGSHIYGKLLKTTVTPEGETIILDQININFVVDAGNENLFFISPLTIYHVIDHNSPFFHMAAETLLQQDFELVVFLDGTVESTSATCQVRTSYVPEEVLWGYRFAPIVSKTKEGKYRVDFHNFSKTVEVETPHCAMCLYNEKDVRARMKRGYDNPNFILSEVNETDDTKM
RBBP9 inh = inhibitors of human serine hydrolase RBBP9; inhibition, % at 7.94 µM; recombinant RBBP9, FP-Rh probe fluorescence polarization; 220,000 tested, 0.2% active;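 active = inhibition above the campaign mean of all tested compounds plus 3 SD, cut at about 14% in these data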
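Controls: DMSO-treated enzyme wells and wells lacking RBBP9 | Material: RBBP9 protein | Technique: Fluorescence polarization | Replication: Single well per compound, no replicates | Buffer or medium: Tris-NaCl-Pluronic buffer, pH 8.0 | Timing: 30 min compound preincubation, 45 min probe labeling, 25 °C | Read-out basis: Percent inhibition from mP, scaled between DMSO and no-protein wells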
RBBP9 inh conf = confirmation of human RBBP9 inhibitors. AID 1537. 410 tested, 36% active. inhibition, % at 7.94 µM. recombinant RBBP9, FP-Rh probe fluorescence polarization. shares compounds with RBBP9 inh;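 active = inhibition above the hit cutoff derived for the primary screen, cut at about 15% in these data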
A number is an active result; 0 = inactive; - = no result given.

SMILES | WT yeast gro inh | 14-3-3 Bad PPI | Cl transport mod | NCF1 inh | ROMK primary | RBBP9 inh | RBBP9 inh conf
Cc1ccc(NC(=O)CCn2c(=O)oc3ccccc32)cc1 | 0 | 0 | - | 0 | 0 | 0 | -
O=C(O[C@@H]1OC2COC(=O)c3cc(O)c(O)c(O)c3-c3c(cc(O)c(O)c3O)C(=O)O[C@@H]([C@H]1O)[C@@H]2O)c1cc(O)c(O)c(O)c1 | 0 | 0 | 0 | 0 | 0 | 19 | 32
CCC(=O)N(CCC(c1ccccc1)c1ccco1)Cc1cccs1 (stereo not drawn) | 0 | 0 | 0 | 0 | - | 0 | -
S=c1[nH]nc(-c2ccccc2Cl)n1Cc1ccccc1 | 0 | 0 | 0 | 0 | 0 | 0 | -
c1ccc2c(c1)[nH]c1c3ccccc3sc21 | - | 0 | 0 | 0 | - | 0 | -
CCCCn1c(N)c(N(CC(C)C)C(=O)CCCSc2nncs2)c(=O)[nH]c1=O | 0 | 0 | 0 | 0 | 0 | 0 | -
CNc1ccc(/C=C(\C#N)c2ccccn2)cc1[N+](=O)[O-] | 0 | 0 | 0 | 0 | 0 | 0 | -
Cc1ccc(-c2csc(NC(=O)CCNC(=O)c3ccco3)n2)cc1 | 0 | 0 | 0 | 0 | 0 | 0 | -
CCOc1cc(-c2ccc(N)c(OCC)c2)ccc1N | 0 | 0 | 0 | 0 | 0 | 16 | 29
COc1ccc2c(c1)c1ccc3c(c1n2C)C(=O)C=CC3=O | - | 0 | 0 | 0 | - | 63 | 71
O=C(O)CSc1nc(-c2cccs2)cc(C(F)(F)F)n1 | 0 | 0 | 0 | 0 | 0 | 0 | -
O=C(CCC(=O)Nc1nnc(C2CCCCC2)s1)NCc1ccccc1 | - | 0 | 0 | 0 | - | 0 | -
Cc1cccc2c(N=O)c(O)[nH]c12 | - | 0 | 0 | 0 | - | 24 | 53
CC(=O)N1c2ccccc2C(C)(c2ccccc2)CC1(C)C (stereo not drawn) | 0 | 0 | 0 | 0 | - | 0 | -
COc1ccccc1NC(=O)C1CCCN(c2nc(C)cc(C)n2)C1 (stereo not drawn) | 0 | 0 | 0 | 0 | 0 | 0 | -
N#Cc1ncc(C(F)(F)F)cc1Sc1ccc(N)cc1 | 0 | 0 | - | 0 | 0 | 19 | 0
CSc1nc(Cl)cc(=O)[nH]1 | - | 0 | 0 | 0 | - | 15 | 0
CC(C)c1[nH]nc2c1C(c1ccco1)C(C#N)=C(N)O2 (stereo not drawn) | 0 | 0 | 0 | 0 | 0 | 0 | -
CCCCNC(=O)c1ccc(NC(C)=O)c(Cl)c1 | 0 | 0 | 0 | 0 | 0 | 0 | -
Cc1ccc(/C=N/NC(=O)c2ccco2)s1 | 0 | 0 | 0 | 0 | 0 | 0 | -
Nc1ccccc1N1CCN(C(=O)c2ccccc2)CC1 | 0 | 0 | 0 | 0 | - | 15 | 0
c1coc(-c2nc(-c3ccco3)c(-c3ccco3)nc2-c2ccco2)c1 | 0 | 0 | 0 | 0 | - | 26 | 19
COc1cc(/C=N/Nc2ccc(F)cc2F)cc(OC)c1O | 0 | 0 | 0 | 0 | - | 17 | 53
COC(=O)C1CSc2[nH]c(=O)sc2C1c1ccc(O)c(OC)c1 (stereo not drawn) | 0 | 0 | 0 | 0 | 0 | 14 | 0
CCN=c1scc(C)n1/N=C/c1ccc(O)c(O)c1O | 0 | 0 | 0 | 0 | - | 34 | 61
SMILES | WT yeast gro inh | 14-3-3 Bad PPI | Cl transport mod | NCF1 inh | ROMK primary | RBBP9 inh | RBBP9 inh conf
CCN=C1S/C(=C\c2cc(OCC)c(O)cc2Br)C(=O)N1CC | 0 | 0 | 0 | 0 | 0 | 24 | 0
Cc1ccc(-n2c(C3CC3c3ccc(Cl)cc3)n[nH]c2=S)cc1 (stereo not drawn) | 0 | 0 | 0 | 0 | 0 | 0 | -
Cc1ccc(S(=O)(=O)N(C)c2ccccc2)cc1 | 0 | 0 | - | 0 | 0 | 14 | 0
O=C(Oc1cccc([N+](=O)[O-])c1)N1CCCCC1 | 0 | 0 | 0 | 0 | 0 | 16 | 0
Oc1ccc(O)c(-c2cnns2)c1 | 0 | 0 | 0 | 0 | 0 | 18 | 55
O=C1c2ccccc2NC(c2cccc(O)c2)N1Cc1ccco1 (stereo not drawn) | - | 0 | 0 | 0 | - | 15 | 29
CCN(CC)C(=O)C(=O)c1cccn1-c1ccccc1C#N | 0 | - | - | 0 | 0 | 21 | 0
Cc1cc(C(=O)N/N=C/c2ccc(O)c(O)c2O)c(C)n1-c1ccccc1 | 0 | 0 | 0 | 0 | 0 | 18 | 73
CCOc1ccc(S(=O)(=O)Nc2nc3ccccc3nc2Nc2ccc(N3CCOCC3)cc2)cc1 | 0 | 0 | 0 | 0 | - | 17 | 0
COc1ccc(-c2[nH]c(-c3ccccc3)nc2SCC(=O)Nc2nccs2)cc1 | 0 | 0 | 0 | 0 | 0 | 26 | 0

Bioassay records (PubChem BioAssay)
